# High-throughput results deposited in PubChem BioAssay by several laboratories.
# Arrestin-AP2 inh – inhibitors of beta-arrestin/AP2 binding, primary screen, biochemical, GPCR trafficking, flow cytometry. inhibition, % at 10 µM. beta-arrestin 1 C-terminal peptide binding to AP2 beta2-adaptin appendage (human). FITC-arrestin peptide / GST-AP2 beads; AP2 beta2 appendage carries R879A mutation. hit rate 0.31% among 340,000;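 active means inhibition above a set limit, near 3 SD of compounds lacking own fluorescence, cut at about 54% in these data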;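 further: plate controls were DMSO wells for no effect and 5 µM unlabelled arrestin peptide for full effect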
#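 Measured by: flow cytometry, FL1 (488/535 nm); Material: AP2 appendage R879A on GSH beads; Evaluation: percent response; Timing: pre-incubation 12 min, peptide binding 1 h, room temperature; Also added: 50 nM FITC-arrestin peptide; Medium: PBS with 0.05% Tween 20 and 0.1% BSA.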
# GSK3 alpha inh – blockers of GSK3A enzyme activity – biochemical, luminescence, cell-free homogeneous, HTS, primary screen | GSK-3 alpha kinase, ADP-Glo luminescence, 60 min | inhibition, % at 10 µM | hit rate 0.1% among 320,000;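 active means more than half of replicates show inhibition above 20%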;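 further: GST-tagged GSK-3 alpha with peptide substrate and 25 µM ATP; 0% = DMSO neutral wells and 100% = GW8510 positive control wells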
# Target sequence (P49840 whole entry, looked up): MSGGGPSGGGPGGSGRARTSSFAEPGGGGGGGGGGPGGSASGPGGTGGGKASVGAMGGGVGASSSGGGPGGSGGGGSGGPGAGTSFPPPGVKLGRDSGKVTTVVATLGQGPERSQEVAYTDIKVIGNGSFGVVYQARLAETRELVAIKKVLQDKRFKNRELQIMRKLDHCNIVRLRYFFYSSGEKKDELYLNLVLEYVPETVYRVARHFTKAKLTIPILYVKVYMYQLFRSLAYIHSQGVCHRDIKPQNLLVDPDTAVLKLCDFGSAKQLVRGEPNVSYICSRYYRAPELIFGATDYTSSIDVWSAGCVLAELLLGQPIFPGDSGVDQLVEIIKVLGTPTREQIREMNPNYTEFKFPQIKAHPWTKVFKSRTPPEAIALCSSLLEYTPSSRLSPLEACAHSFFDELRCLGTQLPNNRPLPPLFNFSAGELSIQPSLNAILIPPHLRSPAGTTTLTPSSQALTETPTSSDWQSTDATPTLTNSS
# GSK3beta inhib – human GSK3beta kinase inhibitors, primary screen, biochemical, cell-free homogeneous, HTS. Glycogen synthase kinase-3 beta (Homo sapiens), P49841. GST-GSK3beta kinase, ADP-Glo luminescence, 60 min; stronger effect = lower value. activity score (negative = inhibition), % at 10 µM. hit rate 0.038% among 300,000;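 active means more than half of replicate wells score below -50%, meaning over 50% inhibition versus plate controls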;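 further: 0% = median DMSO wells and -100% = median GW8510 positive control wells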
#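 Assay system: GST-tagged human GSK3beta kinase, cell-free; Input: 1.6 ng GSK3beta; Medium: Tris/MgCl2 kinase buffer; Timing: 60 min enzyme reaction, room temperature; Signal: ADP-Glo luminescence quantifying ADP generated by kinase; Evaluation: score relative to plate controls; Benchmarks: DMSO neutral wells and GW8510 at 20 µM as positive.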
# Rin1-Abl PPI inh – inhibitors of Rin1-Abl protein binding, primary screen, biochemical, TR-FRET; Tyrosine-protein kinase ABL1 (Homo sapiens) + Ras and Rab interactor 1 (Homo sapiens), …; inhibition, % at 7.35 µM; hit rate 0.4% among 360,000; AID 588664, 2011; in the data active means inhibition above about 5%, passing the limit was not always enough
# Dyrk1A ADPGlo – rat Dyrk1A kinase inhibitors, primary screen, biochemical, single point, plate reader; Dual specificity tyrosine-phosphorylation-regulated kinase 1A (Rattus norvegicus), Q63470; ADP-Glo luminescence, NFATc1 peptide; inhibition, % at 12.5 µM; hit rate 0.43% among 310,000; in the data active means inhibition above about 50%;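 further: plate controls were vehicle with enzyme for no effect and no enzyme for full effect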
# STK33 inh – inhibitors of purified STK33 kinase, primary screen, biochemical, ADP-Glo luminescence, homogeneous, cell-free | Serine/threonine-protein kinase 33 (Homo sapiens), Q9BYT3 | MBP phosphorylation | inhibition, % at 10 µM | hit rate 0.073% among 320,000 | AID 2661, 2010;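 active means inhibition at or above 25%, using the most active replicate where run in duplicate; inactive means inhibition below 25%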
# Dyrk1A artifact – ADP-Glo luciferase interference without Dyrk1A, dose response, artefact control for Dyrk1A inhibitor project, biochemical, luminescence, cherry-pick, set 02; shares compounds with Dyrk1A ADPGlo; 1,300 tested, under 10 active; AID 588348, 2011; ADP-Glo luciferase artifact assay, no Dyrk1A; AC50, µM (doses to about 12 µM), for inactives: at the highest dose activity change, negative = inhibition;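 active means fitted half-maximal dose AC50 no more than ten times the top valid tested dose, with luminescence dropping as dose rises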
# Numbers without * were called inactive; · = not tested or not shown. This is a sample that favours compounds with a hit; in the whole collection about 0.99% have one here.
SMILES,Arrestin-AP2 inh,GSK3 alpha inh,GSK3beta inhib,Rin1-Abl PPI inh,Dyrk1A ADPGlo,STK33 inh,Dyrk1A artifact
CNS(=O)(=O)c1ccc2c3c(cccc13)C(=O)N2,9.7,2.6,-3.9,-5.9,2.0,5.7,·
CCN1CCN(CCCNC(=O)c2cc3cc4ccc(OC)cc4nc3o2)CC1,-12.1,3.8,-8.7,-5.6,87.9*,0.1,7.3%
COc1ccc2cc3cc(C(=O)NCCCN4CCC(C)CC4)oc3nc2c1,-10.8,7.9,·,-3.9,52.8*,-1.2,7.2%
CCCN(CCC)CCCNC(=O)c1cc2cc3ccc(OC)cc3nc2o1,0.1,9.5,-7.0,-8.3,37.3,-0.4,·
CS(=O)(=O)Nc1ccc(-c2cc(/C=C3\SC(N)=NC3=O)c[nH]c2=O)cc1,36.1,36.9,-1.6,-0.1,85.5*,38.7*,7.7%
Fc1ccccc1NC(=S)Nc1cccc2cnccc12,10.9,10.3,-4.1,-3.1,64.9*,6.4,8.9%
Cc1ccc(-n2c3c(cc(C(=O)NCCCN4CCOCC4)c2=O)C(=O)CC(C)(C)C3)cc1,17.4,-0.7,-2.3,0.4,-3.9,-1.0,·
COc1cc(/C=C2\SC(N)=NC2=O)ccc1O,6.5,6.1,6.1,-6.3,89.8*,26.1*,6.6%
CCc1nc2ccc(C(=O)Nc3cccc(OC)c3)cn2c1N(CC)CCOC,·,·,·,2.8,·,·,·
O=C(Nc1c2c(nn1-c1ccccc1)CS(=O)(=O)C2)c1cc2ccccc2o1,22.3,-0.5,3.0,4.9,-1.3,-1.1,·
O=C(N=Nc1c(O)[nH]c2ccccc12)c1cccc(S(=O)(=O)Nc2ccccc2Cl)c1,7.5,-9.1,-0.2,-2.7,-0.5,-0.6,·
COc1cc2c(cc1OC)C(c1cccc([N+](=O)[O-])c1)N(C(=O)CCC(=O)O)CC2 (configuration not stated),7.5,-0.4,1.1,1.9,-4.9,-1.6,·
CCCCOc1cccc(C(=O)NC(=S)Nc2ccc(Cl)c(C(=O)O)c2)c1,2.7,-4.3,-1.6,3.8,66.2*,-1.5,10.8%
CCc1cccc(NC(=O)CCCN2C(=O)NC(C)(C)C2=O)c1,-5.0,0.2,·,2.5,3.5,-1.9,·
Oc1ccc2nnc3c(Br)cnn3c2c1,32.7,21.2,-6.8,-2.2,77.2*,11.5,9.6%
COc1ccc(O)c(CN2CCCC(N3CCc4ccccc4C3)C2)c1 (configuration not stated),-5.0,-2.8,4.0,-2.5,10.8,4.5,·
Cc1nn(C(C)C(=O)NCCCc2ccccc2)c(=O)c2nn(-c3ccccc3)c(C)c12 (configuration not stated),-19.9,-1.3,1.1,-1.2,-2.8,-0.1,·
N#CCC(N)=C(C#N)C#N,5.9,9.7,-2.7,-22.1,68.6*,1.9,7.6%
C=CS(=O)(=O)c1c2cc(OC)ccc2nc2ccc(OC)cc12,24.8,·,·,-0.2,60.5*,·,6.1%
CCCOC(=O)CCCC[C@H]1SC[C@@H](NC(=O)OC)[C@H]1NC(=O)OC,-1.4,8.4,-1.5,5.3,12.6,6.9,·
CC(=O)N1CCN(c2ccc(S(=O)(=O)N3CCOCC3)cc2[N+](=O)[O-])CC1,-13.1,-2.4,·,-5.0,1.0,-1.1,·
COc1cc2c(cc1NC(=O)CSc1nccn1C)oc1ccccc12,-4.5,-0.6,3.1,-1.4,1.2,0.2,·
Cc1cc(/C=N/NC(=O)c2ccncc2)c(C)n1-c1ccccc1,3.1,3.3,1.5,-2.6,-0.8,-0.3,·
O=C1CNC(=S)N1CCCc1ccccc1,2.4,0.0,0.3,1.1,-6.1,-1.3,·
CCOC(=O)Cn1ccc(NC(=O)c2ccc3c(c2)OCO3)n1,5.3,1.0,2.7,-2.5,4.7,-0.3,·
SMILES,Arrestin-AP2 inh,GSK3 alpha inh,GSK3beta inhib,Rin1-Abl PPI inh,Dyrk1A ADPGlo,STK33 inh,Dyrk1A artifact
COc1cc2c(cc1NC(=S)Nc1cccc(C)c1)oc1ccccc12,-10.1,-2.8,1.8,-0.9,7.3,-1.0,·
Cc1cc(NCCCn2ccnc2)n2ncc(-c3ccc(Cl)cc3)c2n1,-2.6,11.9,-8.5,2.1,56.5*,18.1,9.6%
COc1cc(C=C2C(=O)c3ccccc3C2=O)ccc1O,10.1,9.8,-0.7,-1.6,96.8*,9.6,5.5%
COc1ccc(C(=O)Nc2nc3ccccc3[nH]2)cc1S(=O)(=O)N1CCOCC1,5.8,-3.5,0.7,-1.4,55.0*,6.9,10.1%
CC(=O)Nc1cnc(-c2ccc3c(c2)OCO3)cn1,·,·,·,-1.9,·,·,·
CC(C)NS(=O)(=O)c1ccc(OCC(=O)N(C)Cc2ccccc2)cc1,23.9,3.6,-0.2,-0.6,83.2*,4.9,5.4%
COc1ccc(-c2csc3ncnc(Sc4nnnn4C)c23)cc1,-5.2,-0.4,·,3.4,50.4*,0.8,10.1%
Cn1cnc2c(=O)sc3ccccc3c21,-5.7,4.8,-6.7,-0.8,70.4*,1.5,10.8%
O=C1C(=Cc2ccco2)CCCC1=Cc1ccco1,12.1,·,·,5.8,-1.9,·,·
Oc1ccc2c(c1)oc1cc(O)ccc12,-3.1,53.1*,2.9,-2.8,89.8*,12.5,10.9%
COc1cc2c(c(OC)c1OC)C(c1ccccc1C)CC(=O)O2 (configuration not stated),-15.9,·,·,-0.9,3.3,·,·
COc1ccccc1N=c1oc2cc(O)ccc2cc1C(N)=O,-2.5,61.0*,2.1,-2.5,92.8*,36.8*,7.0%
CCOC(=O)c1ccc2ncc(C(=O)OCC)c(Nc3ccc(N4CCOCC4)cc3)c2c1,20.7,23.7,-15.6,-1.8,65.2*,4.2,6.3%
Clc1cccc(Cc2nn[nH]n2)c1,19.0,-8.6,2.5,-2.1,59.3*,2.6,10.5%
Cc1[nH]ccc2c1[nH]c1cc(=O)ccc12,-3.0,4.2,0.0,3.1,93.1*,3.2,8.0%
Nc1nc(O)c(N=Nc2ccc(S(N)(=O)=O)cc2)c(=O)[nH]1,·,-0.1,-4.1,·,·,-0.8,·
CC(=O)c1ccc(OCc2cc(C(=O)N3CCN(C4CCCC4)C(=O)C3)no2)cc1,2.0,-0.5,1.1,1.3,-4.0,-0.3,·
C/C(=N\N=C1\NC(=O)C(CC(=O)NCc2ccccc2)S1)C(C)C (configuration not stated),3.2,-0.5,0.4,-0.2,2.8,-2.0,·
Cc1cc(C)cc(NC(=S)N2CCN(S(=O)(=O)c3ccccc3)CC2)c1,-1.3,·,-16.3,2.4,-1.4,-0.3,·
COc1ccc(C2c3sc(=O)[nH]c3SC3C4CCC(C4)C23)cc1 (configuration not stated),-9.3,-0.6,-9.1,-0.2,5.1,-2.1,·
